ChEMBL document CHEMBL4014350, “Alkoxyurea-Based Histone Deacetylase Inhibitors Increase Cisplatin Potency in Chemoresistant Cancer Cell Lines” (J Med Chem, 2017)

Columns and labels:
[1] = test system: CAL-27; experiment: Potentiation of 0.5 uM cisplatin-induced cytotoxicity against human CAL27 cells assessed as decrease in cell viability measuring combination index at 700 uM preincubated for 48 hrs followed by cisplatin treatment measured after 72 hrs by MTT assay; assay type: functional; settings: in the assay text read “at 700 nM” for “at 700 uM”
Procedure, shortened: (§1)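 Cal27 and cisplatin-resistant Cal27CisR cells were preincubated with the HDAC inhibitor for 48 h, then given cisplatin in combination. Viability was read by MTT after 72 h. The combination index was computed by the Chou–Talalay method: CI > 1 is antagonism, CI = 1 is additive, and CI < 0.9 is synergism. Points with fraction affected below 0.20 were flagged.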

[2] = organism: Homo sapiens; experiment: Selectivity ratio of IC50 for HDAC in human A2780 cells to IC50 for HDAC in human A2780CisR cells; assay type: cell-based
[3] = test system: CAL-27; experiment: Potentiation of 5 uM cisplatin-induced cytotoxicity against human CAL27 cells assessed as decrease in cell viability by measuring combination index at 500 uM preincubated for 48 hrs followed by cisplatin treatment measured after 72 hrs by MTT assay; assay type: functional; settings: in the assay text read “at 500 nM” for “at 500 uM”
Procedure, shortened: (§2)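 HDAC inhibitor was added 48 h before cisplatin, then cells were exposed to cisplatin for 72 h and viability was read by MTT assay. Combination index was computed by the Chou–Talalay method: CI > 1 is antagonism, CI = 1 additive, CI < 0.9 synergism. Points with fraction affected below 0.20 were flagged.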

[4] = target: T1, Histone deacetylase 1/6 (Homo sapiens) (UniProt Q13547+Q9UBN7); experiment: Inhibition of HDAC1/HDAC6 in human Cal27CisR cells assessed as potentiation of 1 uM cisplatin-induced cytotoxicity by measuring combination index at 700 uM preincubated for 48 hrs followed by cisplatin treatment measured after 72 hrs by MTT assay; assay type: cell-based
T1 sequence (Q13547 whole entry, looked up): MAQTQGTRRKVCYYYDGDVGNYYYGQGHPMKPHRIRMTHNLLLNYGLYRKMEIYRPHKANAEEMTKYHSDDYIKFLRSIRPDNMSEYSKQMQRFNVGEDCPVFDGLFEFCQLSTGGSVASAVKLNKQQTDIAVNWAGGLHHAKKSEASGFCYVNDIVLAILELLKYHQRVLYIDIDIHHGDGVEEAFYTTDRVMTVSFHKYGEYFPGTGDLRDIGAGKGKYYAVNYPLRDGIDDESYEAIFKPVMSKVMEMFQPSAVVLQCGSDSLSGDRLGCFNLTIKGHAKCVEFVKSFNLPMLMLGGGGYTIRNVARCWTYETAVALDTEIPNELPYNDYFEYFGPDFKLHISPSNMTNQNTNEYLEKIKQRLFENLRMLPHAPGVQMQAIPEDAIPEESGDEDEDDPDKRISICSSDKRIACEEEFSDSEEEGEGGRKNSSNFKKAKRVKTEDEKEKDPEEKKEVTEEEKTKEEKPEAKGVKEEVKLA
T1 sequence (Q9UBN7 whole entry, looked up): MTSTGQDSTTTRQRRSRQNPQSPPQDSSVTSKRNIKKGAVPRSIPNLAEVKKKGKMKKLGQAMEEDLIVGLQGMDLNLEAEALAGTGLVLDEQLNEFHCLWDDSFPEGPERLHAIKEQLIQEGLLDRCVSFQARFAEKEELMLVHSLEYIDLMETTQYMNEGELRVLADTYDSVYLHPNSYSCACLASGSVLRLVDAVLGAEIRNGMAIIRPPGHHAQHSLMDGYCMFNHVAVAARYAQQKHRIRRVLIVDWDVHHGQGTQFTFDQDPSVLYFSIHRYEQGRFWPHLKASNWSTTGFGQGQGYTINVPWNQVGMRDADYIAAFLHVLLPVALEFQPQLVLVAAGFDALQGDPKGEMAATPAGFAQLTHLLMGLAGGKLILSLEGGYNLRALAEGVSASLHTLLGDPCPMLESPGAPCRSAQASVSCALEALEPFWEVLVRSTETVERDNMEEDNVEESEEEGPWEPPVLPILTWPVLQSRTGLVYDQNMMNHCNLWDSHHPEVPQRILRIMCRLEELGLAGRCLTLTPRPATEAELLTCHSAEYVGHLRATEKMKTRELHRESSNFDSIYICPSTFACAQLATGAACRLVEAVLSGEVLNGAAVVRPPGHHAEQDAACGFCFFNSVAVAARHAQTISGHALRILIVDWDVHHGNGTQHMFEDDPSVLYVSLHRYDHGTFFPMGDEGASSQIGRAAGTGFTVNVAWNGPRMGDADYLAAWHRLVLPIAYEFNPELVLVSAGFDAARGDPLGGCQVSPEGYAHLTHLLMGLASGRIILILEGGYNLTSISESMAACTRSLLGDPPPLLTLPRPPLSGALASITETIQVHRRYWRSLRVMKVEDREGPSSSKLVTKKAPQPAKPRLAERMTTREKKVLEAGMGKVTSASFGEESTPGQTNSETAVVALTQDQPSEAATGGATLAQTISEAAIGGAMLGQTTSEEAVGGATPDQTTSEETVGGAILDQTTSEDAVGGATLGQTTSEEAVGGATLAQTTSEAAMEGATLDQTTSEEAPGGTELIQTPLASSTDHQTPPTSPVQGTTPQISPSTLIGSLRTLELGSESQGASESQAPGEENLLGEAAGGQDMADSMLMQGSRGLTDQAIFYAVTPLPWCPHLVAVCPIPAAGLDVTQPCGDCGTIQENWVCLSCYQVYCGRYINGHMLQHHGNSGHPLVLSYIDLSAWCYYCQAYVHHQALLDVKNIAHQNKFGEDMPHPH
Procedure, shortened: (§3)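 Cal27CisR cells preincubated 48 h with the HDAC inhibitor, then exposed to cisplatin for 72 h. Viability read by MTT. Combination index calculated by the Chou–Talalay method: CI > 1 antagonism, CI = 1 additive, CI < 0.9 synergism. Points with fraction affected below 0.20 are flagged. Values are the mean of three experiments.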

[5] = test system: CAL-27; experiment: Potentiation of 5 uM cisplatin-induced cytotoxicity against human CAL27 cells assessed as decrease in cell viability by measuring combination index at 800 uM preincubated for 48 hrs followed by cisplatin treatment measured after 72 hrs by MTT assay; assay type: functional; settings: in the assay text read “at 800 nM” for “at 800 uM”; procedure, shortened: as §2
[6] = target: T1, Histone deacetylase 1/6 (Homo sapiens); experiment: Inhibition of HDAC1/HDAC6 in human Cal27CisR cells assessed as potentiation of 20 uM cisplatin-induced cytotoxicity by measuring combination index at 400 nM preincubated for 48 hrs followed by cisplatin treatment measured after 72 hrs by MTT assay
[7] = test system: CAL-27; experiment: Potentiation of 2 uM cisplatin-induced cytotoxicity against human CAL27 cells assessed as decrease in cell viability by measuring combination index at 400 uM preincubated for 48 hrs followed by cisplatin treatment measured after 72 hrs by MTT assay; assay type: functional; settings: in the assay text read “at 400 nM” for “at 400 uM”; procedure, shortened: as §2
[8] = target: T1, Histone deacetylase 1/6 (Homo sapiens); experiment: Inhibition of HDAC1/HDAC6 in human Cal27CisR cells assessed as potentiation of 3.16 uM cisplatin-induced cytotoxicity by measuring combination index at 400 uM preincubated for 48 hrs followed by cisplatin treatment measured after 72 hrs by MTT assay; assay type: cell-based; procedure, shortened: as §1
[9] = test system: CAL-27; experiment: Potentiation of 0.316 uM cisplatin-induced cytotoxicity against human CAL27 cells assessed as decrease in cell viability by measuring combination index at 300 uM preincubated for 48 hrs followed by cisplatin treatment measured after 72 hrs by MTT assay; assay type: functional; settings: in the assay text read “at 300 nM” for “at 300 uM”; procedure, shortened: as §1
[10] = target: T1, Histone deacetylase 1/6 (Homo sapiens); experiment: Inhibition of HDAC1/HDAC6 in human Cal27CisR cells assessed as potentiation of cisplatin-induced cytotoxicity by measuring fold reduction in cisplatin IC50 at 0.5 uM preincubated for 48 hrs followed by cisplatin treatment measured after 72 hrs by MTT assay relative to cisplatin alone; assay type: cell-based
Procedure, shortened: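 Cal27CisR cells were pretreated 48 h with 0.5 μM inhibitor, then exposed to increasing cisplatin concentrations for 72 h, with IC50 by MTT. The shift factor is the IC50 of cisplatin alone divided by the IC50 of the combination. Data are mean ± SEM of pooled independent experiments (at least three), each in triplicate, and significance was tested by t test (p < 0.05).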

[11] = test system: CAL-27; experiment: Potentiation of 2 uM cisplatin-induced cytotoxicity against human CAL27 cells assessed as decrease in cell viability by measuring combination index at 200 uM preincubated for 48 hrs followed by cisplatin treatment measured after 72 hrs by MTT assay; assay type: functional; settings: in the assay text read “at 200 nM” for “at 200 uM”; procedure, shortened: as §2
[12] = target: T1, Histone deacetylase 1/6 (Homo sapiens); experiment: Inhibition of HDAC1/HDAC6 in human Cal27CisR cells assessed as potentiation of 3.16 uM cisplatin-induced cytotoxicity by measuring combination index at 200 uM preincubated for 48 hrs followed by cisplatin treatment measured after 72 hrs by MTT assay; assay type: cell-based; procedure, shortened: as §3
[13] = target: T1, Histone deacetylase 1/6 (Homo sapiens); experiment: Inhibition of HDAC1/HDAC6 in human Cal27CisR cells assessed as potentiation of 5 uM cisplatin-induced cytotoxicity by measuring combination index at 100 nM preincubated for 48 hrs followed by cisplatin treatment measured after 72 hrs by MTT assay
[14] = test system: CAL-27; experiment: Potentiation of 0.5 uM cisplatin-induced cytotoxicity against human CAL27 cells assessed as decrease in cell viability by measuring combination index at 100 uM preincubated for 48 hrs followed by cisplatin treatment measured after 72 hrs by MTT assay; assay type: functional; settings: in the assay text read “at 100 nM” for “at 100 uM”; procedure, shortened: as §1
[15] = target: T1, Histone deacetylase 1/6 (Homo sapiens); experiment: Inhibition of HDAC1/HDAC6 in human Cal27CisR cells assessed as potentiation of 1 uM cisplatin-induced cytotoxicity by measuring combination index at 400 nM preincubated for 48 hrs followed by cisplatin treatment measured after 72 hrs by MTT assay
[16] = test system: CAL-27; experiment: Potentiation of 1 uM cisplatin-induced cytotoxicity against human CAL27 cells assessed as decrease in cell viability by measuring combination index at 300 uM preincubated for 48 hrs followed by cisplatin treatment measured after 72 hrs by MTT assay; assay type: functional; procedure, shortened: as §2
[17] = target: T1, Histone deacetylase 1/6 (Homo sapiens); experiment: Inhibition of HDAC1/HDAC6 in human Cal27CisR cells assessed as potentiation of 5 uM cisplatin-induced cytotoxicity by measuring combination index at 400 uM preincubated for 48 hrs followed by cisplatin treatment measured after 72 hrs by MTT assay; assay type: cell-based; procedure, shortened: as §1
[18] = test system: CAL-27; experiment: Potentiation of 0.5 uM cisplatin-induced cytotoxicity against human CAL27 cells assessed as decrease in cell viability by measuring combination index at 300 uM preincubated for 48 hrs followed by cisplatin treatment measured after 72 hrs by MTT assay; assay type: functional; settings: in the assay text read “at 300 nM” for “at 300 uM”; procedure, shortened: as §1
[19] = test system: CAL-27; experiment: Potentiation of 0.5 uM cisplatin-induced cytotoxicity against human CAL27 cells assessed as decrease in cell viability by measuring combination index at 400 uM preincubated for 48 hrs followed by cisplatin treatment measured after 72 hrs by MTT assay; assay type: functional; settings: in the assay text read “at 400 nM” for “at 400 uM”; procedure, shortened: as §1

SMILES | CI [1] | Ratio IC50 [2] | CI [3] | CI [4] | CI [5] | CI [6] | CI [7] | CI [8] | CI [9] | fold change (FC) [10] | CI [11] | CI [12] | CI [13] | CI [14] | CI [15] | CI [16] | CI [17] | CI [18] | CI [19]
COc1cc(NC(=O)NOCCCCCC(=O)NO)c2ncccc2c1 | 0.97 | 2 to 3.4 | 0.35 | < 0.2 | 0.36 | – | – | – | – | – | – | – | – | – | – | – | – | – | –
COc1cc(NC(=O)NOCCCCCC(=O)NO)c2nccc(C)c2c1 | 0.57 | 2 to 3.4 | 0.29 | < 0.2 | 0.38 | 0.28 | 0.27 | < 0.2 | <0.2 | 8.2 | 0.39 | < 0.2 | < 0.2 | <0.2 | < 0.2 | 0.44 | 0.56 | <0.2 | 0.91
COc1cc(NC(=O)NOCCCCCC(=O)NO)c2nc(OC)cc(C)c2c1 | 0.7 | 2 to 3.4 | 0.43 | < 0.2 | 0.69 | 0.16 | 0.38 | 0.3 | <0.2 | 11.2 | 0.33 | 0.87 | 0.66 | <0.2 | < 0.2 | 0.64 | 0.19 | <0.2 | 0.75
